Shown are actives, neighbours in structure and some others; about 2.1% of the full set was active somewhere.
b-catenin transl: alters nuclear translocation of beta-catenin in HeLa cells. immunofluorescence imaging. nuclear translocation activity, % at 5 µM. actives 0.3% (n = 190,000). AID 1665;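 active = nuclear translocation activity above 50% at 5 µM, with a well cell count of 50 or more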;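 note: per-cell ratio of nuclear to cytoplasmic median beta-catenin stain intensity; plate controls were DMSO negative control for no effect and GSK-3 inhibitor IX positive control for full effect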
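assay system = human HeLa cells, endogenous beta-catenin | times = compound treatment 24 h, 37°C, 5% CO2 | detection = Anti-beta-catenin immunofluorescence on PFA-fixed, Triton-permeabilized cells, DAPI nuclei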
IEC-6 tox: counter-screen for KLF5 inhibitors: cytotoxicity in IEC-6 cells. IEC-6 cytotoxicity, luminescence viability. inhibition, % at 5 µM. actives 0.78% (n = 290,000). AID 1825;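 note: 0% = plate median of test compound wells and 100% = cytotoxic reference compound wells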
MT stabilizer: stabilizes microtubules in HeLa cells. HeLa tubulin immunostaining HCS, 24 h; share of cells brighter than vehicle mean+2SD. % tubulin-high responders, % at 10 µM. actives 0.83% (n = 200,000). AID 2205;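 active = plate Z-score above 3 for both tubulin-high and condensed-nucleus cell shares, with cell loss under 80%, at 10 µM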;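 note: anti alpha tubulin signal scored within the nucleus-defined area of each cell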
BaF3 tox: reduces parental Ba/F3 cell viability, JAK2V617F counter-screen; CellTiter-Glo ATP luminescence; inhibition, % at 5.6 µM; actives 1.1% (n = 220,000); AID 1486;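 active = inhibition above a per-campaign cutoff, the mean inhibition of all tested compounds plus 3 SD, cut at about 27% in these data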;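 note: 0% = DMSO wells and 100% = JAK Inhibitor I control wells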
Ba/F3 V617F tox: loss of viability in JAK2V617F-driven Ba/F3 cells | Ba/F3 EpoR-JAK2V617F viability, ATP luminescence | inhibition, % at 5.6 µM | actives 1.1% (n = 220,000);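 active = inhibition above the campaign mean plus 3 SD over all tested compounds, cut at about 24% in these data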;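 note: cytokine-independent growth of Ba/F3 cells driven by EpoR plus mutant JAK2; 0% = DMSO-treated cells and 100% = JAK inhibitor I control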
KLF5 inhibitor: kruppel-like factor 5 inhibition; DLD-1 KLF5 promoter-luciferase reporter, luminescence; inhibition, % at 5 µM; actives 0.23% (n = 290,000); AID 1700;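 active = inhibition above a per-plate limit of that plate's mean compound inhibition plus 3 SD, cut at about 60% in these data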;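 note: 0% = DMSO wells and 100% = LY294002 at 200 µM; higher means less KLF5 promoter-driven luciferase light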
IEC-6 tox confirm: confirmation of cytotoxic compounds in rat IEC-6 intestinal epithelial cells; shares compounds with IEC-6 tox; IEC-6 rat intestinal epithelial viability, luminescence; inhibition, % at 5 µM; actives 63% (n = 1,900); AID 1907;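 note: 0% = vehicle and 100% = reference cytotoxic drug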
Starred values were filed as active, the others as inactive; x = no result given. Cut-off read from the data, not from the text of the source, unless noted: active = inhibition above about 22%; inactive = the rest.

SMILES | b-catenin transl | IEC-6 tox | MT stabilizer | BaF3 tox | Ba/F3 V617F tox | KLF5 inhibitor | IEC-6 tox confirm
Cc1ccc(CN(C(=O)c2ccco2)C(C(=O)NC2CCCC2)c2cccnc2)cc1 (centres undefined) | 1 | 0 | 2 | 6 | 1 | -38 | x
COc1ccc(C2NN=C(c3c[nH]c4ccccc34)C2O)cc1 (centres undefined) | x | 1 | x | x | x | -5 | x
O=[N+]([O-])c1c(Nc2ccc(O)cc2)cc(Cl)c2nonc12 | x | 101* | x | x | x | 26 | 68*
Cc1ccccc1Cn1c(=N)n(CC(O)c2ccco2)c2ccccc21 (centres undefined) | 0 | 6 | 2 | 6 | -1 | 8 | x
COc1ccc(-c2cc(C#N)nc(Cl)n2)cc1 | 1 | 3 | x | 3 | 4 | -6 | x
CCOC(=O)C1CCCN(C(=O)c2ccc3nc(-c4cccc(OC)c4)oc3c2)C1 (centres undefined) | x | 30* | x | x | x | -51 | 15
CCCc1ccc(S(=O)(=O)N/N=C(/C)c2ccc3c(c2)OCO3)cc1 | x | 0 | x | x | x | -32 | x
CN(Cc1cnccn1)Cc1ccccc1OCC(O)CN1CCc2ccccc2C1 (centres undefined) | -1 | 1 | 2 | 3 | -2 | -1 | x
O=[N+]([O-])c1ccc(N/N=C/c2cccnc2)cc1 | x | 24* | x | x | x | -56 | 5
O=C1NC2(CCN(Cc3ccccc3)CC2)Oc2ccccc21 | -1 | 0 | 4 | 2 | -2 | -30 | x
O=C(NNC(=O)c1ccc(O)cc1O)c1ccc(-c2ccccc2)cc1 | x | 24* | x | x | x | -5 | 1
O=C(Nc1ccc(Cc2ccncc2)cc1)c1ccc([N+](=O)[O-])o1 | x | 51* | x | x | x | -22 | 18
COc1ccc(CNC(=O)c2nc(S(=O)(=O)Cc3ccccc3)ncc2Cl)cc1 | x | 50* | x | x | x | 20 | 22*
CC(=O)c1ccc(NC(=S)Nc2cccc3ccccc23)cc1 | x | 63* | x | x | x | -70 | 6
COc1ccc(S(=O)(=O)N(C)CC(=O)NCc2ccco2)cc1OC | x | -9 | x | x | x | -11 | x
O=C(NC1CCSc2ccccc21)c1ccccc1Br (centres undefined) | x | 0 | x | x | x | -25 | x
O=C(N/N=C/c1ccco1)c1cc(-c2ccncc2)nc2ccccc12 | x | 31* | x | x | x | 43 | -1
COc1ccc(N(C)C2=NS(=O)(=O)c3ccccc32)cc1 | 28 | 55* | 49* | 61* | 50* | 56 | 30*
COc1cc2ncnc(NCc3ccccc3)c2cc1OC | 0 | 26* | 1 | 5 | 1 | 6 | 30*
Cc1cccc(C)c1OCC(O)CNC(C)c1ccccc1 (centres undefined) | x | 39* | x | x | x | 16 | 18
NC(=O)c1ccc[n+](CC(=O)c2ccccc2)c1 | 0 | 22* | x | 27* | 60* | 26 | -2
CC1CCC(C(C)C)C(OCC(O)CN2CCCC(C)C2)C1 (centres undefined) | -6 | -8 | 2 | 6 | -1 | -30 | x
Nc1cccc(-c2nc3ccc(C(=O)c4ccccc4)cc3[nH]2)c1 | x | 72* | x | x | x | -4 | 60*
O=C(Nc1cc(=O)[nH]c(=O)[nH]1)c1cc(Cl)ccc1Cl | x | 45* | x | x | x | 45 | 14
COc1ccc(-n2cc(-c3ccccc3)[nH]c2=S)c(OC)c1 | x | 26* | x | x | x | 3 | 4
SMILES | b-catenin transl | IEC-6 tox | MT stabilizer | BaF3 tox | Ba/F3 V617F tox | KLF5 inhibitor | IEC-6 tox confirm
CSc1ccc(CNC(=O)Cc2ccc(NC(=O)C3=C(C)OCCS3)cc2)cc1 | x | 27* | x | x | x | -40 | 35*
Cc1cccc2c1N(CCOc1ccccc1Cl)C(=O)C2=O | -2 | 50* | 2 | 11 | 19 | -8 | 21
COc1cc(/C=C2/SC(=O)N(CC(=O)N3CCCC3)C2=O)ccc1Oc1ccc([N+](=O)[O-])cn1 | x | 9 | x | x | x | 11 | x
Cc1cccc(Cc2cnc(NC(=O)C3=NCCN3)s2)c1 | -2 | -1 | 2 | 8 | 0 | -2 | x
O=C1C(Cl)=C(Nc2ccc(O)cc2)C(=O)c2ccccc21 | 39 | 102* | x | 59* | 39* | 48 | 56*
Cc1ccc(-c2nn(-c3ccccc3)cc2CO)cc1 | x | 3 | x | x | x | -55 | x
CCCCN(CC(O)COc1cccc(C)c1)CC(O)COc1cccc(C)c1 (centres undefined) | x | -3 | x | x | x | -21 | x
CN(C)CCCNC(=O)CCc1ncc(C(F)(F)F)cc1Cl | 2 | 2 | 2 | -4 | -4 | 0 | x
CCCCC(C(=O)O)C(C)CC(=O)Nc1ccn(-c2ccccc2)n1 (centres undefined) | -6 | 9 | 5 | 1 | -2 | -8 | x
O=C(Nc1ccccc1Cl)O/N=C/c1ccncc1 | x | 0 | 1 | 6 | 0 | -19 | x
O=C(CNC(=S)N(Cc1ccccc1Cl)C1CCCC1)NCCCN1CCOCC1 | -2 | -1 | 2 | 2 | -1 | 14 | x

Screening data (PubChem BioAssay)
